Screening data deposited in PubChem by The Scripps Research Institute Molecular Screening Center.
ASAP1 GAP inh = inhibitors of human ASAP1 ArfGAP activity; inhibition, % at 16.5 µM; 0.19% of 360,000 active; ASAP1-stimulated ARF1 GTP hydrolysis, GDP FP detection; in the data active means inhibition above about 25%;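 further: 0% = vehicle with enzyme and substrate and 100% = no enzyme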
ARFGAP1 inhibitor = rat ARFGAP1 inhibition. Q62848. Arfgap1-stimulated ARF1 GTP hydrolysis, GDP FP detection. inhibition, % at 16.5 µM. 0.26% of 360,000 active. AID 651572;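 active means inhibition above a per-plate limit, mean inhibition of low control wells plus 3 SD, cut at about 25% in these data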;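 further: 0% = DMSO wells with enzyme and 100% = wells lacking Arfgap1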
Target sequence (Q62848 1-136 limits assumed): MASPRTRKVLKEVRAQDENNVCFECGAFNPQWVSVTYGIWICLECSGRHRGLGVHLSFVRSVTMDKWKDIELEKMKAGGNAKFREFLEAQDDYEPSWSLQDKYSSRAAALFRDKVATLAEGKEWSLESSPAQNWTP
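Assay system: Rat Arfgap1 GAP domain (His6, aa 1-136), purified enzyme | Buffer or medium: HEPES 25 mM pH 7.5, NaCl 150 mM, MgCl2, DTT | Schedule: GTP hydrolysis reaction 2 h at 25 °C | Signal: FP of antibody-bound GDP Alexa 633 tracer, ex 620/em 688 nm | Measure: Percent inhibition of Arfgap1-stimulated GTP hydrolysis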
ZTA DNA inh = blocks Epstein-Barr virus ZTA, an EBNA-1 counter-screen; AID 2234; inhibition, % at 11 µM; P03206; 0.15% of 320,000 active; ZTA-DNA binding, fluorescence polarization; in the data active means inhibition above about 33%
Target sequence (P03206 whole entry, looked up): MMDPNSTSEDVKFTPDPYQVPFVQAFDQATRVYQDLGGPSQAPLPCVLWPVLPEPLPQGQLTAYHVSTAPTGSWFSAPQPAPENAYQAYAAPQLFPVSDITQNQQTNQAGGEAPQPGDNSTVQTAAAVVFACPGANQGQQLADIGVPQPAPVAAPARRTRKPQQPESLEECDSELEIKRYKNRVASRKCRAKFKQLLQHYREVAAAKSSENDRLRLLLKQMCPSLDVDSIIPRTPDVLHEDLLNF
EBNA-1 inh = blocks EBNA-1 binding to DNA; inhibition, % at 14.8 µM; EBNA-1 DNA binding, fluorescence polarization; 0.34% of 300,000 active; AID 1950; in the data active means inhibition above about 28%
EBNA-1 confirm = EBNA-1 (EBV) inhibition, confirmation. shares compounds with EBNA-1 inh. Recombinant EBNA-1 DBD, Cy5-DNA fluorescence polarization. inhibition, % at 14.8 µM. 35% of 830 active;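 active means mean inhibition across replicates above a set limit taken from the earlier primary screen, cut at about 28% in these data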;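 further: plate controls were EBNA-1 protein with DMSO for no effect and wells lacking EBNA-1 for full effect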
ZTA counter trip = blocks Epstein-Barr virus ZTA in triplicate, EBNA-1 counter-screen; 830 tested, under 10 active; shares compounds with EBNA-1 inh; Zta-ZRE DNA binding, Cy5 fluorescence polarization; inhibition, % at 11.1 µM;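 active means mean inhibition over triplicates above a set limit taken from the primary EBNA-1 screen, cut at about 37% in these data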;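 further: purified full length Zta protein with Cy5 labeled ZRE DNA probe; 0% = Zta with DMSO and 100% = wells lacking Zta protein; inhibitors lower polarization by freeing the labeled DNA probe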
* hit, by the source's call; / = not tested or not shown. Sampled rows, rich in hits. Any-hit rate of the full collection: about 0.75%.

SMILES	ASAP1 GAP inh	ARFGAP1 inhibitor	ZTA DNA inh	EBNA-1 inh	EBNA-1 confirm	ZTA counter trip
CC(CNC(=O)[C@@H](Cc1ccccc1)NC(=O)[C@H]1O[C@@H](n2ccc(=O)[nH]c2=O)[C@H](O)[C@@H]1O)c1ccccc1 (some centres not stated)	-13.7	2.3	/	/	/	/
OC(c1cccc(Cl)c1)c1nc(-c2cccc3cccnc23)cs1 (configuration not stated)	-7.2	-3.1	/	/	/	/
CCNC(=O)N1CCN(c2ccc(N3CCN(Cc4ccccc4)[C@@H](C)C3)c(C)c2)[C@H](C)C1	8.0	-1.2	/	/	/	/
CN(C)CCCN1CC(=O)N2CCc3ccc(Br)cc3C2CC1=O (configuration not stated)	7.0	-3.2	/	/	/	/
Cc1cc(C)nc(NC(=O)CSc2nn(-c3ccccc3)c(=S)s2)n1	-8.5	-4.6	6.9	-8.9	/	/
Cc1cccc(S(=O)(=O)N2CCC[C@H]2C(=O)N2CCC[C@@H]2C(=O)NCc2ccccc2)c1	-6.7	-2.2	/	/	/	/
Cc1ccc(S(=O)(=O)N2CCN(C(=S)NCCc3ccccc3)CC2)cc1	2.8	-6.8	-2.8	65.4*	11.4	-1.6
Cc1cc(CSc2ccccc2)ccc1NC(=O)c1cccc([N+](=O)[O-])c1	9.1	-9.6	5.4	28.4*	13.2	15.0
COc1ccc(Nc2nnc(SCC(=O)c3cc4ccccc4o3)s2)cc1	9.9	14.0	-6.6	44.1*	36.9*	2.1
Cn1c(=O)c2c(nc(NCc3ccccc3)n2C)n(C)c1=O	7.2	-5.7	21.9	10.8	/	/
CCc1cccc(-n2c(C)cc(O)cc2=O)c1	5.7	-3.8	/	/	/	/
COc1cc(NC(=O)c2ccccc2)c(OC)cc1NC(=O)Cc1ccc(F)cc1	0.0	11.2	14.5	-5.6	/	/
COCCNC(=O)c1ccc(-n2c(SCc3cc(F)ccc3F)nc3ccccc3c2=O)cc1	-4.7	2.0	-8.0	39.6*	9.3	-4.5
COc1ccc(S(=O)(=O)N2CCOCC2)cc1NC(=O)c1cccc(Cl)c1	3.2	2.5	8.6	40.5*	20.2	-6.7
COc1ccc(NC(=S)Nc2cc(C)[nH]n2)cc1Cl	-0.1	0.4	-3.3	-7.0	/	/
Cc1nn(Cc2ccccc2)c(C)c1NC(=O)CSc1nc(-c2ccccc2)nc2c1cnn2-c1ccccc1	3.6	-5.0	/	/	/	/
COc1ccccc1Nc1nnc(SCC(=O)Nc2cc(C)on2)s1	-4.5	-11.0	-2.5	35.3*	20.9	3.9
COCCNC(=O)c1cc(-c2ccccc2C)nn1CC1CC(c2cccnc2)=NO1 (configuration not stated)	0.7	2.0	/	/	/	/
CCOC(=O)c1c(C)[nH]c(C(=O)COC(=O)CNC(=O)c2ccc(Cl)cc2Cl)c1C	-11.5	-7.1	11.8	95.6*	26.2	4.1
O=C(CNC(=O)c1ccco1)NCC(=O)OCc1ccc(C(=O)Oc2ccc(Cl)cc2)cc1	-6.9	-0.8	10.4	89.1*	9.2	5.3
CCOC(=O)c1ccc(N2CCN(c3ccccc3F)CC2)c(NC(=O)Nc2ccccc2)c1	-14.2	-1.4	-7.0	1.7	/	/
CCCn1c(C)cc(/C=C(\C#N)C(=O)OCC(=O)Nc2cccc(OC)c2)c1C	1.1	2.4	2.6	67.2*	0.4	2.2
O=C(CCN1C(=O)/C(=C/c2cccs2)SC1=S)NC1=NCCS1	-2.1	0.3	-4.1	33.6*	-0.5	-4.7
CCCn1cnnc1CNC(=O)[C@@H](Cc1ccccc1)NC(=O)[C@H]1O[C@@H](n2ccc(=O)[nH]c2=O)[C@H](O)[C@@H]1O	8.3	5.7	/	/	/	/
Cc1cc(-c2cc(NC(=O)Cc3c[nH]c4ccccc34)ccc2Nc2cccnc2)ccc1F	2.7	8.1	/	/	/	/
SMILES	ASAP1 GAP inh	ARFGAP1 inhibitor	ZTA DNA inh	EBNA-1 inh	EBNA-1 confirm	ZTA counter trip
COc1ccc(/C=C/C(=O)Oc2cccc(/C=N/NC(=O)c3cccc(F)c3)c2)cc1	-4.0	-0.7	0.4	28.8*	3.5	1.2
O=C(/C=C/c1cccc([N+](=O)[O-])c1)Nc1ccccn1	12.5	4.5	-18.7	-2.9	/	/
CCOC(=O)N/N=C(/C)c1ccc([N+](=O)[O-])o1	-15.8	-13.0	-1.3	35.7*	7.1	4.9
O=C1c2c(O)cccc2Cc2cccc(O)c21	-3.7	-4.0	-18.4	30.8*	16.7	10.9
Cc1nnc(NC(=O)CSc2ncnc3scc(-c4ccccc4)c23)s1	5.5	0.9	13.4	34.0*	29.1*	-6.7
Cc1ccc(NC(=O)CSc2nnc(NC(=O)c3ccc(S(=O)(=O)N4CCOCC4)cc3)s2)cc1	-6.5	-2.0	10.1	56.4*	84.3*	11.1
Cc1ccc(N2CC(C(=O)Nc3nnc(SCC(=O)Nc4cc(C)on4)s3)CC2=O)cc1 (configuration not stated)	-3.7	-1.7	11.4	34.4*	8.6	-4.1
COc1ccc(N2C(=O)c3n[nH]c(C(C)C)c3C2c2ccc(F)cc2)cc1 (configuration not stated)	14.4	-11.4	/	/	/	/
Cc1ccc(NC(=O)c2c(C(=O)Nc3ccccc3)sc3nc(C)cc(=O)n23)cc1	-2.4	0.3	-12.2	-13.3	/	/
O=C(CSc1nnc(Nc2ccccc2F)s1)c1cc2ccccc2o1	-3.5	-0.4	-4.6	3.3	/	/
COc1cccc(CNC(=O)[C@H]2CCCN2C(=O)[C@H]2CCCN2C(=O)c2cccc3ccccc23)c1	-0.7	10.2	/	/	/	/
COc1ccc(/C=C2/NC(=O)N(CC(=O)Nc3cccc(C)c3)C2=O)cc1O	9.6	2.7	0.3	56.4*	76.2*	-0.9
COc1ccc(-c2cc(C#N)nc(N3CCN(C)CC3)n2)cc1	11.0	-7.2	-1.6	-2.0	/	/
CCN(CC)S(=O)(=O)c1ccc(C(=O)Nc2nnc(NC(=S)Nc3ccccc3)s2)cc1	5.2	10.9	-22.6	38.5*	75.3*	-11.5
O=C(COC(=O)C1CCN(S(=O)(=O)c2cccs2)CC1)c1ccc2c(c1)OCCO2	-0.8	7.4	0.9	10.4	/	/
COc1ccc(S(=O)(=O)N2CCCCC2)cc1NC(=O)c1cccc(S(=O)(=O)N2CCOCC2)c1	-4.5	7.2	/	/	/	/
O=C(Nc1cccc(F)c1)C1CC(=O)N(c2ccc(Br)cc2)C1 (configuration not stated)	6.5	5.2	-10.7	11.2	/	/
Cc1ccc(NC(=O)Cn2cc(S(=O)(=O)c3ccc(F)cc3)c(=O)c3cc(F)ccc32)cc1	13.2	-1.9	-1.4	29.1*	47.2*	-0.5
O=C1COc2ccc(C(=O)COC(=O)C3CCN(S(=O)(=O)c4cccs4)CC3)cc2N1	6.1	10.6	15.5	34.8*	17.6	-2.1
CCOC(=O)c1sc(N/N=C/c2cccc(C)c2)nc1C	-4.9	1.3	6.9	-8.8	/	/
O=C(Nc1cccc(Cl)c1Cl)C1CC(=O)N(c2ccc(Br)cc2)C1 (configuration not stated)	-1.1	-5.7	6.9	59.6*	21.3	8.5
COC(=O)C1=C(C)N(C)C(=NCc2cccc(C(F)(F)F)c2)NC1c1cccc(F)c1 (configuration not stated)	-1.5	-0.6	/	/	/	/
Cc1cc(NC(=O)Cc2c(C)[nH]c3ccccc23)ccc1Oc1cccnc1	-13.1	-12.7	/	/	/	/
COc1cc(NC(=O)c2ccc(Br)cc2)c(OC)cc1NC(=O)c1ccccc1	10.6	0.7	-18.1	57.0*	64.2*	4.7
